According to ChEMBL document CHEMBL4308918, “Rational Design of Cell-Active Inhibitors of PARP10” (ACS Med Chem Lett, 2019):
Values belong to the compound of their own block, whether it stands above or below them.

Key:
[1] = target: T1, Protein mono-ADP-ribosyltransferase PARP10 (Homo sapiens, UniProt Q53GL7); experiment: Inhibition of human PARP10 catalytic domain assessed as reduction in MARylation of His6-tagged SRPK2 substrate after 60 mins in presence of NAD+ by chemifluorescence assay
T1 sequence (Q53GL7 whole entry): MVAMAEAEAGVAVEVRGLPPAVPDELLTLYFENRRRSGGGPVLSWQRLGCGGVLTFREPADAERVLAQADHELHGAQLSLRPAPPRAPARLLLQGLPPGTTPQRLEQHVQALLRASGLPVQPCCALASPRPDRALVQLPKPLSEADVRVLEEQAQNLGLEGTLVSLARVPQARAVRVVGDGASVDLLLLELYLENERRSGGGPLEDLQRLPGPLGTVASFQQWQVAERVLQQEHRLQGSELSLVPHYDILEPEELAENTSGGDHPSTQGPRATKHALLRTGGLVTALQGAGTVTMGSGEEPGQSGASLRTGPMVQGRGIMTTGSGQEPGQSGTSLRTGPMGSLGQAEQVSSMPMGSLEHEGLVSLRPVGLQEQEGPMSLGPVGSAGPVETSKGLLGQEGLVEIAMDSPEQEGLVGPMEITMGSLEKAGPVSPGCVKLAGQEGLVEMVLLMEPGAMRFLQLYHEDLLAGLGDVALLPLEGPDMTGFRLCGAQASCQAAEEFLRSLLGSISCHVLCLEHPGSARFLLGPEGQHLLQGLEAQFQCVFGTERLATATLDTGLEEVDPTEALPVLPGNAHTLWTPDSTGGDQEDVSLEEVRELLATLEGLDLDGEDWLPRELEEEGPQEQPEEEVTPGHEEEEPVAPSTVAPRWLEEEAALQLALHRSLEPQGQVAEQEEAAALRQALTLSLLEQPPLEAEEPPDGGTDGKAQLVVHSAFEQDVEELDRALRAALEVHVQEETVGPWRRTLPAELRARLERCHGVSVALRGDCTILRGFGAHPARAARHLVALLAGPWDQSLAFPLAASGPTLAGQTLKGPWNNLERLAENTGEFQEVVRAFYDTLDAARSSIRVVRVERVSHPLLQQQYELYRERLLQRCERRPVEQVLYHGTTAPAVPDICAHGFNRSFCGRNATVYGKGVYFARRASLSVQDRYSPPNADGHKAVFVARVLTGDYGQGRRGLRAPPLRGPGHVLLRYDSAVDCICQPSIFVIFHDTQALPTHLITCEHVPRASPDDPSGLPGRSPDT

[2] = Aqueous solubility of the compound; type: physicochemical; conditions: buffer
[3] = target: Protein mono-ADP-ribosyltransferase PARP4 (Homo sapiens, UniProt Q9UKK3); experiment: Inhibition of human PARP4 BRCT-catalytic domain (1 to 572 residues) assessed as reduction in MARylation of SRPK2 substrate after 60 mins in presence of 6-a-NAD+ by chemifluorescence assay
Summary of the method: (§1)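 Recombinant enzyme was tested in a 96-well plate assay that monitors MARylation of the substrate SRPK2 with the clickable 6-a-NAD+.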

[4] = Inhibition of GFP-tagged human PARP6 short isoform expressed in HEK293T cells assessed as reduction in auto-MARylation after 60 mins in presence of 6-a-NAD+ by chemiluminescent immunoprecipitation assay; type: cell-based
[5] = Inhibition of GFP-tagged human PARP6 long isoform expressed in HEK293T cells assessed as reduction in auto-MARylation after 60 mins in presence of 6-a-NAD+ by chemiluminescent immunoprecipitation assay; type: cell-based
[6] = target: T2, Protein mono-ADP-ribosyltransferase TIPARP (Homo sapiens, UniProt Q7Z3E1); experiment: Inhibition of human PARP7 assessed as reduction in MARylation of SRPK2 substrate after 60 mins in presence of 6-a-NAD+ by chemifluorescence assay; summary of the method: as §1
T2 sequence (Q7Z3E1 whole entry): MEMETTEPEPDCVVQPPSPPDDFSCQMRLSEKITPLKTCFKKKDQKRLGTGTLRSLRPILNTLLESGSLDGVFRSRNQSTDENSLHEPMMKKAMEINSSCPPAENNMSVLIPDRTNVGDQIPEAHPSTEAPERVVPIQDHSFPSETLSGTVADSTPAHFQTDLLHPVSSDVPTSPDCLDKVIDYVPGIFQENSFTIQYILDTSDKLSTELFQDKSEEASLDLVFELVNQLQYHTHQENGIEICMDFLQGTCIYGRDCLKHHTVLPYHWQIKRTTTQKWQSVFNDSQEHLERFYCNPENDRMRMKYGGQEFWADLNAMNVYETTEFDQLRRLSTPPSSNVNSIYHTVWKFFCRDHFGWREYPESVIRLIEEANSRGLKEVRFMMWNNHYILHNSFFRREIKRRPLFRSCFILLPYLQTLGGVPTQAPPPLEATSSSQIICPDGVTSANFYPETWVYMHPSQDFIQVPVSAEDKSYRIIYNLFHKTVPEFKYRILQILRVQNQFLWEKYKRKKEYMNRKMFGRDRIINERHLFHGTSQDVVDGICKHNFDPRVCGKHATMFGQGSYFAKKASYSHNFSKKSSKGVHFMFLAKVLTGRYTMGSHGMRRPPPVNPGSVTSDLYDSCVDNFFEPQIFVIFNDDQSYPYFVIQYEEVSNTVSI

[7] = target: T3, Protein mono-ADP-ribosyltransferase PARP16 (Homo sapiens, UniProt Q8N5Y8); experiment: Inhibition of human transmembrane domain deficient His-SUMO-tagged PARP16 expressed in Escherichia coli BL21 assessed as reduction in MARylation of His6-tagged SRPK2 substrate after 60 mins in presence of 6-a-NAD+ by chemifluorescence assay; summary of the method: as §1
T3 sequence (Q8N5Y8 whole entry): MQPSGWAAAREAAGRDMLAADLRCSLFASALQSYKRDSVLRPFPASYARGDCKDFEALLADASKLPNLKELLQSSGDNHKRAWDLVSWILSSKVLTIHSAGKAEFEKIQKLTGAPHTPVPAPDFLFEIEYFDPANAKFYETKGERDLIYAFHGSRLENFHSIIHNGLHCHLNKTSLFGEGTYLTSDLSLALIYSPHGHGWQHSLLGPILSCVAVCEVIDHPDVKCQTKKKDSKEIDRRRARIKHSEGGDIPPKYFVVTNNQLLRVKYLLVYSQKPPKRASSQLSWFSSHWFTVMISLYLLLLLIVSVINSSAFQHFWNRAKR

Homo sapiens [8] = species: Homo sapiens; experiment: Selectivity ratio of IC50 for full length human PARP1 to IC50 for human PARP10 catalytic domain
Summary of the method: (§2)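 Selectivity ratio is the IC50 for the given PARP divided by the IC50 for PARP10 catalytic domain. IC50s came from the 6-a-NAD+ SRPK2 plate assay or, for cell-expressed PARPs, the immunoprecipitation auto-MARylation assay.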

Homo sapiens [9] = species: Homo sapiens; experiment: Selectivity ratio of IC50 for full length human PARP2 to IC50 for human PARP10 catalytic domain; summary of the method: as §2
Homo sapiens [10] = species: Homo sapiens; experiment: Selectivity ratio of IC50 for full length human PARP3 to IC50 for human PARP10 catalytic domain; summary of the method: as §2
Homo sapiens [11] = species: Homo sapiens; experiment: Selectivity ratio of IC50 for human PARP4 BRCT-catalytic domain (1 to 572 residues) to IC50 for human PARP10 catalytic domain; summary of the method: as §2
Homo sapiens [12] = species: Homo sapiens; experiment: Selectivity ratio of IC50 for human PARP5B catalytic domain (1 to 572 residues) to IC50 for human PARP10 catalytic domain; summary of the method: as §2
Homo sapiens [13] = species: Homo sapiens; experiment: Selectivity ratio of IC50 for GFP-tagged human PARP6 short isoform expressed in HEK293T cells to IC50 for human PARP10 catalytic domain; type: cell-based; summary of the method: as §2
Homo sapiens [14] = species: Homo sapiens; experiment: Selectivity ratio of IC50 for GFP-tagged human PARP6 long isoform expressed in HEK293T cells to IC50 for human PARP10 catalytic domain; type: cell-based; summary of the method: as §2
Homo sapiens [15] = species: Homo sapiens; experiment: Selectivity ratio of IC50 for human PARP7 to IC50 for human PARP10 catalytic domain; summary of the method: as §2
Homo sapiens [16] = species: Homo sapiens; experiment: Selectivity ratio of IC50 for GFP-tagged human PARP8 expressed in HEK293T cells to IC50 for human PARP10 catalytic domain; type: cell-based; summary of the method: as §2
Homo sapiens [17] = species: Homo sapiens; experiment: Selectivity ratio of IC50 for GFP-tagged human PARP12 expressed in HEK293T cells to IC50 for human PARP10 catalytic domain; type: cell-based; summary of the method: as §2
Homo sapiens [18] = species: Homo sapiens; experiment: Selectivity ratio of IC50 for human PARP14 catalytic-WWE domain (1459 to 1801 residues) expressed in Escherichia coli BL21 to IC50 for human PARP10 catalytic domain; summary of the method: as §2
Homo sapiens [19] = species: Homo sapiens; experiment: Selectivity ratio of IC50 for human PARP15 catalytic domain to IC50 for human PARP10 catalytic domain; summary of the method: as §2
Homo sapiens [20] = species: Homo sapiens; experiment: Selectivity ratio of IC50 for human transmembrane domain deficient His-SUMO-tagged PARP16 expressed in Escherichia coli BL21 to IC50 for human PARP10 catalytic domain; summary of the method: as §2
[21] = target: T4, Protein mono-ADP-ribosyltransferase PARP10 (Homo sapiens) (UniProt Q53GL7); experiment: Inhibition of human PARP10 catalytic domain assessed as reduction in auto-MARylation at 30 uM after 60 mins in presence of 6-a-NAD+ by chemiluminescent immunoprecipitation assay relative to control
T4 sequence (whole entry): T1 sequence (Q53GL7 whole entry)

[22] = target: T4, Protein mono-ADP-ribosyltransferase PARP10 (Homo sapiens); experiment: Inhibition of GFP-tagged human PARP10 expressed in HEK293T cells assessed as reduction in auto-MARylation after 3 hrs by Western blot analysis; type: cell-based
Summary of the method: (§3)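 HEK293T cells transfected with GFP-PARP10 and treated with compound at 1−100 μM for 3 h. A Western blot using an ADP-ribose binding reagent detected PARP10 auto-MARylation and PARP10-mediated MARylation of high molecular weight targets.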

[23] = target: T4, Protein mono-ADP-ribosyltransferase PARP10 (Homo sapiens); experiment: Inhibition of GFP-tagged human PARP10 expressed in HEK293T cells assessed as reduction in high molecular weight target protein MARylation after 3 hrs by Western blot analysis; type: cell-based; summary of the method: as §3

Protein mono-ADP-ribosyltransferase PARP4, sequence (Q9UKK3 whole entry, the tested form may be a part): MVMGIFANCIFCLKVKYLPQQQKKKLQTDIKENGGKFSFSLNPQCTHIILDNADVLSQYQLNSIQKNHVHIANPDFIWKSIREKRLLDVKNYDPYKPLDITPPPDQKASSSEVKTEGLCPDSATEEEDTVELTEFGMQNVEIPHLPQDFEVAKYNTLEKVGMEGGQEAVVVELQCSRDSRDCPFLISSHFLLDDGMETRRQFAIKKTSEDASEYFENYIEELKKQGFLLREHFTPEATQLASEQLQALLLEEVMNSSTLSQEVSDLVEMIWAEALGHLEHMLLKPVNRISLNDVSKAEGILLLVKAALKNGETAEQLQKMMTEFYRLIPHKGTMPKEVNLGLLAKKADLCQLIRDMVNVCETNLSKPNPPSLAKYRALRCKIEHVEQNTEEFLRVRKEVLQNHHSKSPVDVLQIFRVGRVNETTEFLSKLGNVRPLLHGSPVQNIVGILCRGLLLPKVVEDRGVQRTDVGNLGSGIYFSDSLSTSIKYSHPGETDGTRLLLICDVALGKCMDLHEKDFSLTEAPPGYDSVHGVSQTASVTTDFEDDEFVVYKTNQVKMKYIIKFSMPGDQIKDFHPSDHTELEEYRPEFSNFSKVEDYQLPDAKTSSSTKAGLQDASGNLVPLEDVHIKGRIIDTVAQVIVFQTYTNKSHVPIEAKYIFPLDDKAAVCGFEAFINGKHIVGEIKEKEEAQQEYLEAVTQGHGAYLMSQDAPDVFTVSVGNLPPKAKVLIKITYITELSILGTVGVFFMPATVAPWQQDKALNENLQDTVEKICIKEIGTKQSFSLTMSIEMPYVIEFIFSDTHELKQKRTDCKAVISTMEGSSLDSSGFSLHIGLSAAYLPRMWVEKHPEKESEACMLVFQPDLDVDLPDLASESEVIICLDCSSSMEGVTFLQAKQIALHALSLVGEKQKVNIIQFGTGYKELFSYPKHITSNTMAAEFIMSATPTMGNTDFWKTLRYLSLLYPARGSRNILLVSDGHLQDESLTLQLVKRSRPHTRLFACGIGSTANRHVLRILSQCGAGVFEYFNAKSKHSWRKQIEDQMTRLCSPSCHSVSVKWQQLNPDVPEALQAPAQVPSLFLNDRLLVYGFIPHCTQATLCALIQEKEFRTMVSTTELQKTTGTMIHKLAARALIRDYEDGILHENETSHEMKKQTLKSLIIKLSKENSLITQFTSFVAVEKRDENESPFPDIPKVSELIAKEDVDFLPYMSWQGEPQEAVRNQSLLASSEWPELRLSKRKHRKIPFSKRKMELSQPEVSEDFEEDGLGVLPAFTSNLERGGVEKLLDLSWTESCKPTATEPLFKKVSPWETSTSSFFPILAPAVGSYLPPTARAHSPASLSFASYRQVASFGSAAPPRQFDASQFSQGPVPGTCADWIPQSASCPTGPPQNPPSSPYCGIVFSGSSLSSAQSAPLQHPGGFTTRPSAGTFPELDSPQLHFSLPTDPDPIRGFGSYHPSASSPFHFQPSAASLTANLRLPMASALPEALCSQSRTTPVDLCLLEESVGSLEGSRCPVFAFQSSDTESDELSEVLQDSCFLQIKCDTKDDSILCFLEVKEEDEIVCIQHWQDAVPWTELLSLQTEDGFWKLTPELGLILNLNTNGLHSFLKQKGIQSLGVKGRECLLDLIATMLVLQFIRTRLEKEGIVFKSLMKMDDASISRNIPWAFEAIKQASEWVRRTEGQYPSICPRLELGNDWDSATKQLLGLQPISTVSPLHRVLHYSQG

IC50 [1]: 2700 nM
Structure (SMILES): Cc1c(-c2cncc(C(F)(F)F)c2)ccc2c1CCNC2=O

Structure (SMILES): Cc1c(-c2cccnc2)ccc2c1CCNC2=O
IC50 [1]: 2500 nM

Structure (SMILES): Cc1c(-c2ccc3[nH]ccc3c2)ccc2c1CCNC2=O
IC50 [1]: 1100 nM

IC50 [1]: 2200 nM
Structure (SMILES): Cc1c(-c2cncc(F)c2)ccc2c1CCNC2=O

Structure (SMILES): Cc1c(-c2cnc3[nH]ccc3c2)ccc2c1CCNC2=O
IC50 [1]: 710 nM

Structure (SMILES): Cc1ccc2c(c1)CCNC2=O
IC50 [1]: 33100 nM

Structure (SMILES): Cc1c(-c2ccccc2)ccc2c1CCNC2=O
IC50 [1]: 1600 nM
solubility [2]: Insoluble

Structure (SMILES): O=C1NCCc2c1cccc2-c1ccccc1
IC50 [1]: 35000 nM

Structure (SMILES): O=C1NCCc2cc(Br)ccc21
IC50 [1]: 17100 nM

IC50 [1]: 1600 nM
Structure (SMILES): CC(=O)c1cccc(-c2ccc3c(c2)CCNC3=O)c1

Structure (SMILES): O=C1NCCc2cc(-c3cccc(F)c3)ccc21
IC50 [1]: 1400 nM

IC50 [1]: 1800 nM
IC50 [3]: > 100000 nM
IC50 [4]: > 30000 nM
IC50 [5]: > 30000 nM
IC50 [6]: 19000 nM
IC50 [7]: 6700 nM
Ratio IC50 (Homo sapiens [8]): > 37
Ratio IC50 (Homo sapiens [9]): > 37
Ratio IC50 (Homo sapiens [10]): > 37
Ratio IC50 (Homo sapiens [11]): > 37
Ratio IC50 (Homo sapiens [12]): > 37
Ratio IC50 (Homo sapiens [15]): 7
Ratio IC50 (Homo sapiens [18]): 22
Ratio IC50 (Homo sapiens [19]): 23
Ratio IC50 (Homo sapiens [20]): 2.5
inhibition [21]: 80%
inhibition [22]: Dose-dependent effect
inhibition [23]: Dose-dependent effect
Structure (SMILES): Cc1c(-c2ccnc(C(F)(F)F)c2)ccc2c1CCNC2=O
Ratio IC50 (Homo sapiens [13]): > 10
Ratio IC50 (Homo sapiens [14]): > 10
Ratio IC50 (Homo sapiens [16]): > 10
Ratio IC50 (Homo sapiens [17]): > 10

IC50 [1]: > 50000 nM
Structure (SMILES): O=C1NCCc2cc(Cc3ccccc3)ccc21
